Screening results (PubChem)
Rows were chosen to be rich in hits. Some 3% of all compounds tested hit in one or more screens of this group.
Ecoli rRNA inh = reduced GFP signal of wild-type E. coli, primary screen, bacterial rRNA inhibitor project, GFP/RFP fluorescence, OD600, single point | AID 720706, 2013 | 1.6% of 350,000 active | E. coli WT GFP vs humanized-ribosome RFP mutants, 24 h; active compounds read low; DMSO median 0, no signal -100 | GFP signal change (wild-type ribosome), % (test concentration not listed);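 active = significant combined selectivity score with lowered wild-type GFP, culture density cut under 30%, mutant RFP and density less affected; inactive = any of these conditions unmet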
Cneo AK release = Cryptococcus neoformans cell lysis inducers, primary screen, AK release luminescence, single concentration | C. neoformans lysis, adenylate kinase release luminescence, 4 h; normalised: neutral wells 0, clomiphene wells 100 | lysis activity, % at 15 µM | 0.2% of 360,000 active | AID 651654, 2012;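 active = mean lysis activity across replicates of at least 80%, whatever share of replicates individually reach that level; inactive = mean lysis activity below 80%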
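Test system: log-phase Cryptococcus neoformans yeast cells. Input: 5 × 10^6 yeast cells/mL. Medium: fresh YPD growth medium. Doses: single dose. Incubation: static 4 h at 37 °C with compound, 1 h detection. Measured by: luminescent adenylate kinase detection reagent. Read-out: signal increase indicating cell lysis. Benchmarks: Clomiphene.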
S100A4 inh HTS = inhibitors of S100A4-myosin IIA peptide binding, primary screen, biochemical, fluorescence polarization, TAMRA-MyoIIA peptide | inhibition, % at 10.7 µM | 0.14% of 360,000 active;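 active = mean inhibition of at least 70% across replicates, with every replicate also reaching that level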
Target sequence (P26447 whole entry, looked up): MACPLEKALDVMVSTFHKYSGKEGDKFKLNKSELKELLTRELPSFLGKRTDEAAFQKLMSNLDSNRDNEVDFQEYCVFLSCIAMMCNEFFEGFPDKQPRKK
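Material: S100A4 monomer (human). Medium: Calcium-containing HEPES buffer, pH 7.2. Probe or stimulus: labelled myosin peptide probe, 5 nM. Compound dosing: one concentration per compound. Timing: polarization read 5 min after assay mix addition, stable 5–60 min. Benchmarks: DMSO as neutral control, TFP as positive control.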
PGC1a acetyl inh = inhibitors of PGC1a acetylation signal, primary screen, cell-based, U2OS, AlphaScreen, inhibitor mode. AID 651687, 2012. 0.17% of 350,000 active. AlphaScreen anti-acetyl-lysine; with virally co-expressed GCN5 acetyltransferase. inhibition, % at 15.6 µM;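 active = every replicate shows inhibition of at least 40%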
C2C12 statin = suppressors of statin myotoxicity in C2C12 myotubes, primary screen, cell-based, single point, plate reader. 0.78% of 330,000 active. C2C12 myotubes + simvastatin, ATP luminescence, 48 h; scaled: DMSO 0, geranylgeraniol control 100. rescue of ATP level, % at 7.49 µM. AID 602340, 2012;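 active = mean ATP rescue above about 67%, or every replicate alone reaching that limit, limit read from the data, passing the limit was not always enough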;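 note: myotubes were challenged with 10 µM simvastatin during compound exposure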
SIRT5 block = SIRT5 desuccinylase inhibitors, primary screen, biochemical, fluorescence imaging, single point, set 5; NAD-dependent protein deacylase sirtuin-5, mitochondrial (Homo sapiens), Q9NXA8; Purified SirT5, succinyl-peptide AMC, trypsin-coupled fluorescence; inhibition, % at 15 µM; 1.1% of 330,000 active; AID 652115, 2013; in the data active = inhibition above about 15%
Target sequence (Q9NXA8 whole entry, looked up): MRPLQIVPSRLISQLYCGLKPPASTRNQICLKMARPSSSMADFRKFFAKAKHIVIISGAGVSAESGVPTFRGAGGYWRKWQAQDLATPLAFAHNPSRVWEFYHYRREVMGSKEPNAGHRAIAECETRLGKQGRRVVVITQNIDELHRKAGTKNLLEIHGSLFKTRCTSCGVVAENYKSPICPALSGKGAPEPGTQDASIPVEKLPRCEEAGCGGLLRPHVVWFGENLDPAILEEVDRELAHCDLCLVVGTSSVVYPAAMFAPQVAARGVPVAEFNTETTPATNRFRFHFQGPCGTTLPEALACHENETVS
Numbers stand for hits; . = inactive; ? = inconclusive; / = not tested or not shown.

SMILES	Ecoli rRNA inh	Cneo AK release	S100A4 inh HTS	PGC1a acetyl inh	C2C12 statin	SIRT5 block
CCC(=O)N1[C@H](C#N)[C@H](c2ccccc2-c2ccccc2)[C@H]1CO	.	/	.	.	/	.
COc1cc(S(=O)(=O)N(Cc2cccnc2)Cc2ccco2)ccc1-n1cnnn1	.	.	.	.	.	.
CC(C)c1cccc(NC(=O)C[C@H]2CC[C@H]3[C@@H](COc4ccc(NC(=O)c5ccc(C#N)cc5)cc4C(=O)N3C)O2)c1	.	/	/	/	.	/
CCOCCc1nnc(NC(=O)C(CC)c2ccccc2)s1 (centres undefined)	/	.	/	.	116.1	/
COc1ccc(S(=O)(=O)Nc2ccc3c(c2)C(=O)N([C@H](C)CO)C[C@@H](C)[C@H](CN(C)C)OCCCC[C@@H](C)O3)cc1	.	.	.	.	/	.
Cc1noc(C)c1S(=O)(=O)N(C)C[C@H]1OCCCC[C@H](C)Oc2ccc(NC(=O)Cc3ccccc3)cc2C(=O)N([C@H](C)CO)C[C@H]1C	.	.	.	.	/	.
CC(NC(=O)c1ccc(C(C)(C)C)cc1)C(c1cccs1)N1CCOCC1 (centres undefined)	.	.	.	/	.	.
CC(=O)n1cc(N(C(=O)CCl)c2ccc([N+](=O)[O-])cc2)c2ccccc21	-36	.	.	.	/	.
Cc1ccc(S(=O)(=O)Nc2ccc3c(c2)C(=O)N([C@H](C)CO)C[C@H](C)[C@H](CN(C)Cc2ccc(Cl)c(Cl)c2)OCCCC[C@H](C)O3)cc1	.	/	.	.	/	.
CN(c1ccccc1C(=O)N1CCOCC1)S(C)(=O)=O	/	.	/	.	/	/
COc1ccc(-c2nnc3sc(C(C)N4C(=O)c5ccccc5C4=O)nn23)cc1 (centres undefined)	-45	.	.	.	.	.
C[C@H]1CN([C@@H](C)CO)S(=O)(=O)c2ccc(-c3ccc(C#N)cc3)cc2O[C@@H]1CN(C)Cc1cccc(F)c1	.	.	.	.	.	16
C[C@@H]1CN([C@H](C)CO)C(=O)c2cc(NS(=O)(=O)c3ccccc3)ccc2O[C@@H]1CN(C)Cc1ccc2c(c1)OCO2	.	.	.	.	.	.
C[C@@H]1CN([C@H](C)CO)S(=O)(=O)c2ccc(-c3ccc(C#N)cc3)cc2O[C@H]1CN(C)Cc1cccc(F)c1	.	.	.	.	.	.
O=C(C[C@H]1C[C@@H]2c3cc(NS(=O)(=O)c4ccc(F)cc4)ccc3O[C@@H]2[C@@H](CO)O1)NCc1cc(F)ccc1F	.	.	.	.	.	.
Cc1cc(/C=C(\C#N)C(=O)NCc2ccco2)c(C)n1-c1cccnc1	.	/	.	/	/	.
CCOc1cc(C(=O)N(C)Cc2cc3ccccc3[nH]c2=O)cc(OCC)c1OCC	/	.	/	.	98	/
Cc1ccc(OCCCSc2ncccn2)cc1C	/	.	/	.	.	/
C[C@H](O)C#Cc1cnc2c(c1)C(=O)N([C@H](C)CO)C[C@H](C)[C@@H](CN(C)CC1CCOCC1)O2	.	.	.	.	.	.
O=[N+]([O-])c1cc(C(F)(F)F)cc([N+](=O)[O-])c1NCCNC(=S)Nc1cccc(F)c1	-25	/	.	.	.	.
Cc1noc(C)c1S(=O)(=O)Nc1ccc2c(c1)CC(=O)N([C@@H](C)CO)C[C@@H](C)[C@H](CN(C)Cc1ccc(Cl)c(Cl)c1)O2	.	.	.	.	.	.
COc1cc(C(=O)Oc2ccccc2N)cc(OC)c1OC	/	91.7	/	.	.	/
O=C(CCC1COc2ccccc2O1)Nc1ccccn1 (centres undefined)	/	.	/	.	155.5	/
CCCNC(=O)c1ccccc1NC(=O)c1ccccc1N(C)S(C)(=O)=O	/	.	/	.	103.1	/
CC(C)(C)c1cc(C(F)(F)F)c(C#N)c(=O)[nH]1	/	.	/	.	120	/
SMILES	Ecoli rRNA inh	Cneo AK release	S100A4 inh HTS	PGC1a acetyl inh	C2C12 statin	SIRT5 block
Cn1c2ccccc2c2ccc3c(c21)C(=O)C=CC3=O	-25	/	.	.	/	.
CN(C)S(=O)(=O)N1C(=O)c2ccccc2C1=O	.	.	.	.	.	.
CCCc1nc(SCC(=O)Nc2nc3c(s2)CCCC3)c2ccccc2n1	.	.	.	.	.	16
Cc1noc(C)c1S(=O)(=O)Nc1ccc2c(c1)CC(=O)N([C@@H](C)CO)C[C@@H](C)[C@@H](CN(C)Cc1ccc(Cl)c(Cl)c1)O2	.	.	.	.	?	.
Cc1ccccc1S(=O)(=O)N1CC[C@@H]2[C@H]1c1cc(C#Cc3ccccc3)ccc1N[C@@H]2CO	.	.	.	.	.	.
C[C@@H]1CN([C@@H](C)CO)C(=O)c2cc(NC(=O)NC3CCCCC3)ccc2O[C@@H](C)CCCCO[C@H]1CN(C)S(=O)(=O)c1cccs1	.	.	/	.	/	/
O=C(COc1ccc(/C=C\[N+](=O)[O-])cc1)N1CCOCC1	.	/	.	.	/	.
C[C@H]1CN([C@@H](C)CO)C(=O)CCCn2cc(nn2)CO[C@@H]1CN(C)Cc1cccc(C(=O)O)c1	.	.	.	.	.	.
O=C1NC(=O)C2(CCc3ccccc32)N1 (centres undefined)	/	.	/	.	65	/
COc1ccccc1NC(=O)CCCCC(=O)Nc1ccccc1OC	.	.	.	/	.	16.1
COc1ccc2c3c([nH]c2c1)[C@@H](CO)N(C(=O)NC(C)C)CC31CCN(Cc2ccccc2)CC1	.	/	/	.	/	/
O=C(Nc1ccc(Oc2cccc(C(F)(F)F)c2)nc1)c1cccs1	-44	.	.	/	.	.
COc1ccccc1C#Cc1ccc2c(c1)O[C@@H](CN(C)Cc1cccnc1)[C@H](C)CN([C@@H](C)CO)S2(=O)=O	.	.	.	44	.	.
O=C(N/N=C/c1ccccn1)c1cccc(S(=O)(=O)Nc2ccccc2Cl)c1	-39.5	/	.	.	/	.
CCCCn1c(SCC(=O)Nc2nc(C)cs2)nnc1-c1cccnc1	.	.	.	.	.	17.3
C[C@H]1CN([C@@H](C)CO)C(=O)c2cc(-c3ccc(F)cc3)cnc2O[C@H]1CN(C)C(=O)NC1CCCC1	.	.	.	.	.	.
CCOc1ccc(NC(=O)Nc2cc(-c3ccccc3)sc2C(=O)OC)cc1	.	.	.	.	.	16
CC(=O)N1[C@H](CO)[C@@H](c2ccccc2)C12CN(C(=O)c1ccccc1)C2	.	/	.	.	/	.
CC(/C=C1\SC(=S)N(c2ccc(C(=O)O)cc2)C1=O)=C\c1ccccc1	.	/	.	.	.	34
Cc1ccc(CSCC(=O)Nc2ccc3c(c2)OCO3)cc1	-30	.	.	.	103	.
C[C@@H]1CN([C@H](C)CO)C(=O)c2ccccc2-c2ccccc2CO[C@@H]1CN(C)S(=O)(=O)c1ccc(F)cc1	.	.	.	.	.	.
CO[C@@H]1CN(C)C(=O)c2ccc(NC(C)=O)cc2OC[C@@H](C)N(C(=O)Cc2cccnc2)C[C@H]1C	.	97	.	.	.	/
O=S(=O)(c1ccc(F)cc1)N1CCCCN2[C@H](CO)[C@@H](c3ccc(-c4ccccc4F)cc3)[C@H]2C1	/	.	.	.	/	22
CCS(=O)(=O)N1CC2(C1)[C@H](c1ccccc1)[C@@H](CO)N2C(=O)C1CC1	.	/	.	.	/	.
